Blank lines part the entries; values can stand above or below the molecule they belong to.
Key:
Rhesus monkey [1] = test: Ex vivo NK1 receptor occupancy in rhesus monkey brain at plasma level of 390 ng/ml; assay type: functional, Macaca mulatta
Macaca mulatta = species: Macaca mulatta; test: Ex vivo NK1 receptor occupancy in rhesus brain at plasma level of 31 ng/ml
Rhesus monkey [2] = test: Ex vivo NK1 receptor occupancy in rhesus monkey brain at plasma level of 37 ng/ml; assay type: functional, Macaca mulatta
Outline: (§1)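 Rhesus PET with [18F]SPARQ: striatal binding compared before and during steady-state plasma drug level, achieved by iv bolus plus matched constant iv infusion continued through imaging; occupancy vs plasma concentration fit to three-parameter Hill equation.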

Rhesus monkey [3] = test: Ex vivo NK1 receptor occupancy in rhesus monkey brain at plasma level of 5 ng/ml; assay type: functional, Macaca mulatta; outline: as §1
[4] = Plasma clearance in rat at 1 mg/kg, iv and 2 mg/kg, po; assay type: ADME, organism-based
Outline: (§2)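 Rats dosed at 1 mg/kg iv and 2 mg/kg po; plasma pharmacokinetics (clearance, Vdss, half-life, oral bioavailability) derived.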

[5] = Volume of distribution at steady state in rat at 1 mg/kg, iv and 2 mg/kg, po; assay type: ADME, organism-based; conditions: in vivo, read-out: Vdss; outline: as §2
[6] = Half life in rat at 1 mg/kg, iv and 2 mg/kg, po; assay type: ADME, organism-based; conditions: in vivo; outline: as §2
[7] = Bioavailability in rat at 1 mg/kg, iv and 2 mg/kg; assay type: ADME, organism-based; conditions: in vivo; outline: as §2
[8] = Plasma clearance in dog at 0.5 mg/kg, iv and 1 mg/kg, po; assay type: ADME, organism-based, Canis lupus familiaris
Outline: (§3)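 Dogs and monkeys dosed at 0.5 mg/kg iv and 1 mg/kg po; plasma sampled to derive clearance, Vdss, half-life, oral bioavailability and dose-normalised oral AUC(0-∞).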

[9] = Volume of distribution at steady state in dog at 0.5 mg/kg, iv and 1 mg/kg, po; assay type: ADME, organism-based, Canis lupus familiaris; conditions: in vivo, read-out: Vdss; outline: as §3
[10] = Half life in dog at 0.5 mg/kg, iv and 1 mg/kg, po; assay type: ADME, organism-based, Canis lupus familiaris; conditions: in vivo; outline: as §3
[11] = Bioavailability in dog at 0.5 mg/kg, iv and 1 mg/kg, po; assay type: ADME, organism-based, Canis lupus familiaris; conditions: in vivo; outline: as §3
[12] = Plasma clearance in monkey at 0.5 mg/kg, iv and 1 mg/kg, po; assay type: ADME, organism-based, Macaca mulatta; conditions: rhesus monkey; outline: as §3
[13] = Volume of distribution at steady state in monkey at 0.5 mg/kg, iv and 1 mg/kg, po; assay type: ADME, organism-based, Macaca mulatta; conditions: rhesus monkey, in vivo, read-out: Vdss; outline: as §3
[14] = Half life in monkey at 0.5 mg/kg, iv and 1 mg/kg, po; assay type: ADME, organism-based, Macaca mulatta; conditions: rhesus monkey, in vivo; outline: as §3
[15] = Bioavailability in monkey at 0.5 mg/kg, iv and 1 mg/kg, po; assay type: ADME, organism-based, Macaca mulatta; conditions: rhesus monkey, in vivo; outline: as §3
Cytochrome P450 3A4 = Cytochrome P450 3A4 (Homo sapiens, UniProt P08684); test: Inhibition of human CYP3A4; assay type: ADME
Cytochrome P450 2C8 = biological target: T1, Cytochrome P450 2C8 (Homo sapiens, UniProt P10632); test: Inhibition of human CYP2C8; assay type: ADME
T1 sequence (P10632 whole entry): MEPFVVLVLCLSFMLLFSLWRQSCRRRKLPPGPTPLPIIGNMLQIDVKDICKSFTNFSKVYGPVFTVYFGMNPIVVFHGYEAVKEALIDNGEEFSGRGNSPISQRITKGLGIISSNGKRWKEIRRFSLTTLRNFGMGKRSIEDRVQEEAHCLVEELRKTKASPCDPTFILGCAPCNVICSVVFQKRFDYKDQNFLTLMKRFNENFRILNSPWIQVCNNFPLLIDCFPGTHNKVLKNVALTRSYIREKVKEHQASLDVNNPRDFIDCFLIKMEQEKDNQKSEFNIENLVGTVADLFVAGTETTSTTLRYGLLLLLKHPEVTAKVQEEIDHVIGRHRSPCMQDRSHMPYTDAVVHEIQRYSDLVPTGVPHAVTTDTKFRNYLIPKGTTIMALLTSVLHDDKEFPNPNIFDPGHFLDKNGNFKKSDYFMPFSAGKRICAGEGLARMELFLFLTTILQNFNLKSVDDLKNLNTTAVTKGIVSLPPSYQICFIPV

Cytochrome P450 2C9 = Cytochrome P450 2C9 (Homo sapiens, UniProt P11712); test: Inhibition of human CYP2C9; assay type: ADME
Cytochrome P450 2C19 = Cytochrome P450 2C19 (Homo sapiens, UniProt P33261); test: Inhibition of human CYP2C19; assay type: ADME
Cytochrome P450 2D6 = Cytochrome P450 2D6 (Homo sapiens, UniProt P10635); test: Inhibition of human CYP2D6; assay type: ADME
Cytochrome P450 1A2 = biological target: T2, Cytochrome P450 1A2 (Homo sapiens, UniProt P05177); test: Inhibition of human CYP1A2; assay type: ADME
T2 sequence (P05177 whole entry): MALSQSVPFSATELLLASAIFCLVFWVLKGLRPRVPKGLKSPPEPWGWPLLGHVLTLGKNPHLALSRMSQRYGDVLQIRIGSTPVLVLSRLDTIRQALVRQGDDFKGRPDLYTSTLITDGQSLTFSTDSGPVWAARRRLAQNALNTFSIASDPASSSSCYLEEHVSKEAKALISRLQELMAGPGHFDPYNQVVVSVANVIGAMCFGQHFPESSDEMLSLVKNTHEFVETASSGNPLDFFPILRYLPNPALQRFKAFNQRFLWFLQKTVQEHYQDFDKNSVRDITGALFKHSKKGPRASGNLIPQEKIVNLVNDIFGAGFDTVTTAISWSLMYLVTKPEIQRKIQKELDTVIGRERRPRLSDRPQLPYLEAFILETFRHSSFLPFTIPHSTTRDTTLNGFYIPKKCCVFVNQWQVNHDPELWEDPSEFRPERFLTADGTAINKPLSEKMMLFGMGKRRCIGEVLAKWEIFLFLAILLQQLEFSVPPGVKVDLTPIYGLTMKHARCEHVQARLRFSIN

Substance-K receptor = biological target: T3, Substance-K receptor (Homo sapiens, UniProt P21452); test: Binding affinity to human NK2 receptor
T3 sequence (P21452 whole entry): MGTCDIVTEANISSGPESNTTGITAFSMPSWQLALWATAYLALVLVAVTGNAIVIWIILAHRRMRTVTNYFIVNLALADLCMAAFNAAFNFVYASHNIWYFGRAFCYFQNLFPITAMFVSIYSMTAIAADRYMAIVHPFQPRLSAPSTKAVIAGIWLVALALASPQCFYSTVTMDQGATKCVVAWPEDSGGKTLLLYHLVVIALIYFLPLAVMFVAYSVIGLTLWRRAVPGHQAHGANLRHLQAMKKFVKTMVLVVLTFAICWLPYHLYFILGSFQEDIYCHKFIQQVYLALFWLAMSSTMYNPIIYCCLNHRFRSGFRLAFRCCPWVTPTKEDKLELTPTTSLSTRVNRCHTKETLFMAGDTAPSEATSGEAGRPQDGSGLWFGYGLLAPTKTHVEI

Neuromedin-K receptor = biological target: T4, Neuromedin-K receptor (Homo sapiens, UniProt P29371); test: Binding affinity to human NK3 receptor
T4 sequence (P29371 whole entry): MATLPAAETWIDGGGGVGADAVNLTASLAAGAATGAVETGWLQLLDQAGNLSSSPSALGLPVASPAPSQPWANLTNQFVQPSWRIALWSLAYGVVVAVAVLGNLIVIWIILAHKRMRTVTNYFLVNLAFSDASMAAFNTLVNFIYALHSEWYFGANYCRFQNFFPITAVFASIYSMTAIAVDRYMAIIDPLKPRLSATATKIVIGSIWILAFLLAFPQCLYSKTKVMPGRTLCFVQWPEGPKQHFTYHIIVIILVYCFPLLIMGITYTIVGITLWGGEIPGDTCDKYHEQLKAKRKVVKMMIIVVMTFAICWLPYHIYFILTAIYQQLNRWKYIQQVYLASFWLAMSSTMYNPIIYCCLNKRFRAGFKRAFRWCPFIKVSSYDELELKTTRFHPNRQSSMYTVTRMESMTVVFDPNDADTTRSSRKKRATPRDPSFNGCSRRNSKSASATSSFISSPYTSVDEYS

Substance-P receptor [16] = biological target: T5, Substance-P receptor (Homo sapiens, UniProt P25103); test: Antagonist activity at human NK1 receptor expressed in CHO cells assessed as inhibition of substance P-induced IP1 formation at 100 nM; assay type: functional, cell-based; design: scale not given: the % may be the effect or the level left
Outline: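 CHO cells stably expressing recombinant human NK1 receptor; substance-P-evoked IP-1 formation measured with antagonist present at 100 nM; value given as % of substance P response remaining.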

Gerbillinae [17] = test: Toxicity in iv dosed gerbils brain assessed as inhibition of GR-73632-induced foot tapping after 1 hr; assay type: organism-based; conditions: in vivo
Gerbillinae [18] = test: Toxicity in iv dosed gerbils brain assessed as inhibition of GR-73632-induced foot tapping after 24 hrs; assay type: organism-based; conditions: in vivo
Gerbillinae [19] = test: Toxicity in iv dosed gerbils plasma assessed as inhibition of GR-73632-induced foot tapping after 1 hr; assay type: organism-based
Substance-P receptor [20] = biological target: T5, Substance-P receptor; test: Displacement of [125I]substance P human recombinant NK1 receptor expressed in CHO cells in absence of human serum albumin; assay type: cell-based
Outline: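 Competitive radioligand binding with [125I]substance P on CHO cells stably expressing recombinant hNK1 receptor; IC50 determined without and with 50% human serum.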

Gerbillinae [21] = test: in iv dosed gerbils plasma assessed as inhibition of GR-73632-induced foot tapping after 24 hrs

T5 sequence (P25103 whole entry): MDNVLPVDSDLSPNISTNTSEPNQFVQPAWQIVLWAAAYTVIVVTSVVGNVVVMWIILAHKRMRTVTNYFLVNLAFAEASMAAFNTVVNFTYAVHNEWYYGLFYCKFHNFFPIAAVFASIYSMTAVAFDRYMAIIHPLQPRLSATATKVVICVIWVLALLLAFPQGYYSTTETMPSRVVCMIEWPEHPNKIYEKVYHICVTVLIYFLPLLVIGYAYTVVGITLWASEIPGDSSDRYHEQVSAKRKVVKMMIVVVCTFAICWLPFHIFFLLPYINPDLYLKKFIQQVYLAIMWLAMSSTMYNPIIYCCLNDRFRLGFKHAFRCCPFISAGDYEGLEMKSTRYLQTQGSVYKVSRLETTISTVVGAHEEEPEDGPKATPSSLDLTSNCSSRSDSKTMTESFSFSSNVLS
Cytochrome P450 2C9, sequence (P11712 whole entry): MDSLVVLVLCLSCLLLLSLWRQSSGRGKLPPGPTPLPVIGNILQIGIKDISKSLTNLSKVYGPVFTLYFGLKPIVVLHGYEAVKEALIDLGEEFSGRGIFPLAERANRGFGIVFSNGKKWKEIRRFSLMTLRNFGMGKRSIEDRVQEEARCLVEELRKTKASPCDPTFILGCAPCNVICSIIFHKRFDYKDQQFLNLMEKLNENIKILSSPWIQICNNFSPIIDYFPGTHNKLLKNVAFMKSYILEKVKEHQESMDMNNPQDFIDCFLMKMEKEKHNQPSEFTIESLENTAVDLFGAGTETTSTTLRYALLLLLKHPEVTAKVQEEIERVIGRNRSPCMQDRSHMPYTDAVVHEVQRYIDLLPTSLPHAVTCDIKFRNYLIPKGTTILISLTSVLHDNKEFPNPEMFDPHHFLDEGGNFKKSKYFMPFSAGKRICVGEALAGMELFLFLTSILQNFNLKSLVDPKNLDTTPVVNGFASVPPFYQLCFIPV
Cytochrome P450 2D6, sequence (P10635 whole entry): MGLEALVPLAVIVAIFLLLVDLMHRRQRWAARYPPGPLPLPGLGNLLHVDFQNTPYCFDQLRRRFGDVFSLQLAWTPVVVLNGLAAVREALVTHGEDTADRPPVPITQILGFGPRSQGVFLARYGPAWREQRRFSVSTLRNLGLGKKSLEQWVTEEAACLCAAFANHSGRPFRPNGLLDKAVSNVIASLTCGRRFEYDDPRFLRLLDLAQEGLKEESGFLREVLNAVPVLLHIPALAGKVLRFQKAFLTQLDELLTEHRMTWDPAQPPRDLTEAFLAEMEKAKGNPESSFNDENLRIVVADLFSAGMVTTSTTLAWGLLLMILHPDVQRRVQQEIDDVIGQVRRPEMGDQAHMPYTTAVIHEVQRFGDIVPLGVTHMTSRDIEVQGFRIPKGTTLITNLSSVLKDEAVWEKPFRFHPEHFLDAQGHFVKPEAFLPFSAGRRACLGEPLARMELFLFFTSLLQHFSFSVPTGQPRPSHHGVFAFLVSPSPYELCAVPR
Cytochrome P450 3A4, sequence (P08684 whole entry): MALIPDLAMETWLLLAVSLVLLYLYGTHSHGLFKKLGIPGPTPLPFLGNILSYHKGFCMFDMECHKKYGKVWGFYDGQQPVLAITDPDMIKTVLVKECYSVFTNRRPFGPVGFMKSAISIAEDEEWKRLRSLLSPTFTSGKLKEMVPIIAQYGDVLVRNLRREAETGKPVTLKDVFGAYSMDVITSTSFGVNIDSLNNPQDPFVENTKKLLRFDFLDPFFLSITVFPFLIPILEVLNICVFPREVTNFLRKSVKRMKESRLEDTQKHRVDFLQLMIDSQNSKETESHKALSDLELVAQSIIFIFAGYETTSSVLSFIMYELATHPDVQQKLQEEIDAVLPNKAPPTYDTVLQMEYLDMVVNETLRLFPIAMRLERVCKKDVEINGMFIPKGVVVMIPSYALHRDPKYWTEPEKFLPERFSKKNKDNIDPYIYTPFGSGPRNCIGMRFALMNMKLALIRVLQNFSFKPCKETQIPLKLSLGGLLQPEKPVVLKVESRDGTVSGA
Cytochrome P450 2C19, sequence (P33261 whole entry): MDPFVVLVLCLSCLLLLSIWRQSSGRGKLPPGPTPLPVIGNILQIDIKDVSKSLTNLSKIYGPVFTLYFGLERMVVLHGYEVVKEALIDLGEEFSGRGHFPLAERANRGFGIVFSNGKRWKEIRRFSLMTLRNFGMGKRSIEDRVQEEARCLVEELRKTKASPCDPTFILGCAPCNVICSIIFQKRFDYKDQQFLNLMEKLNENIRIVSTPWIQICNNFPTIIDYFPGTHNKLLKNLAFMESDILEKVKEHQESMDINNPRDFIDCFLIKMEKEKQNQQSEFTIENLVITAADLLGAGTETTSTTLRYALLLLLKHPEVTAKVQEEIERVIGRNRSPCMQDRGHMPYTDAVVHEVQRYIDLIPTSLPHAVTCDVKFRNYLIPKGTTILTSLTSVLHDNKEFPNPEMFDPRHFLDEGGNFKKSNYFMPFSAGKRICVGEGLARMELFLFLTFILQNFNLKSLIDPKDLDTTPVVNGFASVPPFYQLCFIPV

Structure (SMILES): C[C@@H](O[C@H]1CN(C2=CC(=O)CC2)C[C@@H]1c1ccc(F)cc1)c1cc(C(F)(F)F)cc(C(F)(F)F)c1
Activity (Rhesus monkey [1]): >=90%
Activity (Macaca mulatta): 50%

clearance [4]: 0.042 L/h/kg
Vd [5]: 1.5 L/kg
half-life [6]: 24 h
bioavailability [7]: 40%
clearance [8]: 0.042 L/h/kg
Vd [9]: 2 L/kg
half-life [10]: 31 h
bioavailability [11]: 71%
clearance [12]: 0.06 L/h/kg
Vd [13]: 2 L/kg
half-life [14]: 24 h
bioavailability [15]: 69%
IC50 (Cytochrome P450 3A4): 39000 nM
IC50 (Cytochrome P450 2C8): 58000 nM
IC50 (Cytochrome P450 2C9): 30000 nM
IC50 (Cytochrome P450 2C19): 29000 nM
IC50 (Cytochrome P450 2D6): 35000 nM
IC50 (Cytochrome P450 1A2): > 100000 nM
Ki (Substance-K receptor): 2400 nM
Ki (Neuromedin-K receptor): 2400 nM
Activity (Substance-P receptor [16]): 5%
IC50 (Substance-P receptor [20]): 0.06 nM
IC50 (Gerbillinae [21]): 6 nM
Structure (SMILES): C[C@@H](O[C@H]1CC[C@@H]2CN(C3=CC(=O)CC3)C[C@H]2[C@@H]1c1ccc(F)cc1)c1cc(C(F)(F)F)cc(C(F)(F)F)c1 [SERLOPITANT]
Activity (Rhesus monkey [2]): 90%
Activity (Rhesus monkey [3]): 50%
ID50 (Gerbillinae [17]): 0.08 mg/kg
ID50 (Gerbillinae [18]): 0.46 mg/kg
IC50 (Gerbillinae [19]): 6.5 nM

Activity (Substance-P receptor [16]): 58%
IC50 (Substance-P receptor [20]): 0.09 nM
Structure (SMILES): CNC(=O)N1C[C@H]2CC[C@H](O[C@H](C)c3cc(C(F)(F)F)cc(C(F)(F)F)c3)[C@@H](c3ccc(F)cc3)[C@@H]2C1

Activity (Substance-P receptor [16]): 4%
IC50 (Substance-P receptor [20]): 0.13 nM
Structure (SMILES): C[C@@H](O[C@H]1CC[C@@H]2CN(C3=CC(=O)CCC3)C[C@H]2[C@@H]1c1ccc(F)cc1)c1cc(C(F)(F)F)cc(C(F)(F)F)c1
ID50 (Gerbillinae [17]): 0.18 mg/kg
ID50 (Gerbillinae [18]): 0.3 mg/kg

Activity (Substance-P receptor [16]): 40%
IC50 (Substance-P receptor [20]): 0.11 nM
Structure (SMILES): CC(=O)N1C[C@H]2CC[C@H](O[C@H](C)c3cc(C(F)(F)F)cc(C(F)(F)F)c3)[C@@H](c3ccc(F)cc3)[C@@H]2C1

Activity (Substance-P receptor [16]): 9%
IC50 (Substance-P receptor [20]): 0.1 nM
Structure (SMILES): CC1=C(N2C[C@H]3CC[C@H](O[C@H](C)c4cc(C(F)(F)F)cc(C(F)(F)F)c4)[C@@H](c4ccc(F)cc4)[C@@H]3C2)CCC1=O
ID50 (Gerbillinae [17]): 0.13 mg/kg
ID50 (Gerbillinae [18]): 0.2 mg/kg

Activity (Substance-P receptor [16]): 79%
IC50 (Substance-P receptor [20]): 0.525 nM
Structure (SMILES): C[C@@H](O[C@H]1CC[C@@H]2CN(c3cnccn3)C[C@H]2[C@@H]1c1ccc(F)cc1)c1cc(C(F)(F)F)cc(C(F)(F)F)c1

Activity (Substance-P receptor [16]): 44%
IC50 (Substance-P receptor [20]): 0.15 nM
Structure (SMILES): C[C@@H](O[C@H]1CC[C@@H]2CNC[C@H]2[C@@H]1c1ccc(F)cc1)c1cc(C(F)(F)F)cc(C(F)(F)F)c1

Activity (Substance-P receptor [16]): 54%
IC50 (Substance-P receptor [20]): 0.255 nM
Structure (SMILES): C[C@@H](O[C@H]1CC[C@@H]2CN(C)C[C@H]2[C@@H]1c1ccc(F)cc1)c1cc(C(F)(F)F)cc(C(F)(F)F)c1

From ChEMBL document CHEMBL1138468, “Potent, brain-penetrant, hydroisoindoline-based human neurokinin-1 receptor antagonists” (J Med Chem, 2009)
